Source: PubChem BioAssay (several laboratories)
The list is not random: actives were taken first. Their share in the collection is about 3%.
MC4R ag barr: agonists of human melanocortin 4 receptor (MC4R) beta-arrestin; P32245; U2OS MC4R beta-arrestin complementation, luminescence; percent of melanotan II response, DMSO zero; activation, % at 8.9 µM; 360,000 compounds, 0.98% hits;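 active = activation above a per-plate cutoff, the mean activation of sample wells on that plate plus 3 SD, cut at about 8% in these data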
PfGluPho inh: PfG6PD (Plasmodium falciparum) enzyme inhibition. AID 504690. 350,000 compounds, 0.78% hits. inhibition, % at 20 µM. PfGluPho enzyme, NADPH resazurin-diaphorase fluorescence;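 active = inhibition reaching at least a set limit at 20 µM in the primary screen, cut at about 59% in these data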
ABHD5 PLIN5 PPI: blocks binding of human ABHD5 to perilipin-5; Q00G26+Q8WTS1; inhibition, % at 4 µM; Split G. princeps luciferase complementation, luminescence, 4 h; AID 602281; 360,000 compounds, 0.78% hits;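 active = inhibition above the mean inhibition across every tested compound plus 3 SD, cut at about 22% in these data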
MC4R antag cAMP: blocks human MC4R cAMP signaling. P32245. MC4R-expressing cells, MTII-stimulated cAMP, LANCE TR-FRET. 360,000 compounds, 0.48% hits. inhibition, % at 6.5 µM;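 active = inhibition above its plate's cutoff, the mean of tested wells on that plate plus 3 SD, cut at about 29% in these data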
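System – human MC4R-expressing U2OS cells · Also added – Melanotan II · Dosing – one concentration, 6.5 µM nominal · Timing – 30-min compound, 1-h challenge, 1-h detection, room temperature · Measured by – Eu-cAMP/anti-cAMP TR-FRET, emission 671 nm · Replicates – singlicate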
Beta2AR agonist: activates human beta-2 adrenergic receptor causing internalization | Am2.2-beta2AR cells, FAP receptor internalization, flow cytometry | response, % (concentration not given with the values) | 340,000 compounds, 0.43% hits | AID 504454;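 active = response above a set limit, near 3 SD of response in nonfluorescent compounds, cut at about 42% in these data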
Target sequence (P07550 whole entry, looked up): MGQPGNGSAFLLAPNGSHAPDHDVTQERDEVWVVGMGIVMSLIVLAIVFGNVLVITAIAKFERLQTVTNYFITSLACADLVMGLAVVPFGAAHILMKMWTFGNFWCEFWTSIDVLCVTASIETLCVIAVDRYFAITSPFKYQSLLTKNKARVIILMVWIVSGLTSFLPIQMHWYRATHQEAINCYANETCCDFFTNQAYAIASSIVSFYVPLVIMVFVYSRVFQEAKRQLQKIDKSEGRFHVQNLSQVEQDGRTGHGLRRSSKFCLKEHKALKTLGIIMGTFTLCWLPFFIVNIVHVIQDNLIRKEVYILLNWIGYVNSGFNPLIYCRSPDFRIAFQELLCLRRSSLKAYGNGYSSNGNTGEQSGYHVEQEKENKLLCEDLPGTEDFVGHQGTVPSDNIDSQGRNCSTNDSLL
MC4R barr ag: human MC4R beta-arrestin agonism confirmation. U2OS MC4R beta-arrestin recruitment, luminescence; scaled DMSO 0%, Melanotan II 100%. shares compounds with MC4R ag barr. AID 602192. activation, % at 8.9 µM. 2,400 compounds, 31% hits;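 active = mean activation across replicates above the hit cutoff set in the earlier primary screen, cut at about 8% in these data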
MOR-DOR barr ag: OPRM1-OPRD1 heterodimer agonism counter-screen | shares compounds with MC4R ag barr | U2OS PathHunter beta-arrestin, beta-gal luminescence; percent of deltorphin B response, DMSO zero | activation, % at 9.2 µM | 2,400 compounds, 5.8% hits;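 active = mean activation across replicates exceeds the hit threshold derived in the earlier primary screen, cut at about 18% in these data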
Large screens that a line does not name were inactive (follow-up assays come after a bar, where shown).

O=C(NCc1ccccc1)C1C(c2ccc3c(c2)OCO3)=Nc2ccccc2N1C(=O)c1ccco1 (configuration not stated)	none (no result: MC4R ag barr, PfGluPho inh, MC4R antag cAMP, Beta2AR agonist)
CC(SC(=S)N(C)Cc1cccs1)C(=O)O (configuration not stated)	none
COc1ccccc1NC(=O)Nc1nc(C(N)Cc2ccc(C(F)(F)F)cc2)cs1 (configuration not stated)	MC4R ag barr 20.7 (no result: PfGluPho inh, Beta2AR agonist) | MC4R barr ag 11.3 | MOR-DOR barr ag inactive
O=C(Nc1ccc(Br)cc1F)c1ccncc1	none
O=C(O)CCCCCN1C(=O)/C(=C\c2cn(-c3ccccc3)nc2-c2cccs2)SC1=S	MC4R ag barr 26.3 | MC4R barr ag 10.0 | MOR-DOR barr ag inactive
Cc1ccc(C(=O)Nc2nc(C(N)Cc3ccc(C(F)(F)F)cc3)cs2)cc1 (configuration not stated)	MC4R ag barr 10.8 (no result: PfGluPho inh, Beta2AR agonist) | MC4R barr ag 24.5 | MOR-DOR barr ag inactive
Cc1ccccc1OCc1nnc(SCC(=O)Nc2ccc3nc(SCC(=O)Nc4ccccc4)sc3c2)n1C	MC4R ag barr 18 | MC4R barr ag inactive | MOR-DOR barr ag inactive
O=[N+]([O-])c1ccc(C(=S)N2CCN(c3ccc(F)cc3)CC2)cc1	none
CCOC(=O)c1cnc2c(C)cc(Cl)cc2c1N1CCN(C)CC1	none
O=C(O)COc1ccc(/C=C/C(=O)c2ccc3ccccc3c2)cc1	none
CCOc1cc(CN2CCN(c3ncccn3)CC2)ccc1OC	none
N#C/C(=C\c1ccc(N2CCOCC2)o1)C(=O)NC1CCCCC1	none
CC(C)(C)C1CCC(CN2C(Nc3ccccc3)=NC[C@@H]2Cc2ccccc2)CC1 (some centres not stated)	MC4R ag barr 14 | MC4R barr ag 11 | MOR-DOR barr ag inactive
O=C(Nc1ccc(F)cc1)C(c1cccc(F)c1)N1CCN(c2ccncc2)CC1 (configuration not stated)	none (no result: MC4R ag barr, PfGluPho inh, MC4R antag cAMP, Beta2AR agonist)
CCN(CC)c1ccc(C(=O)Nc2cccc(F)c2)cc1	none
Cc1ccc2nc(-c3cccc(NS(C)(=O)=O)c3)cc(-c3ccccc3)c2c1	MC4R ag barr 11 | MC4R barr ag inactive | MOR-DOR barr ag inactive
CCCCn1nc(C(=O)Nc2ccc(-n3cnnn3)cc2)c2ccccc2c1=O	none
CC(C)(c1ccccc1)c1ccc(OCC(O)CNC2CCN(Cc3ccccc3)CC2)cc1 (configuration not stated)	MC4R ag barr 25 | MC4R barr ag inactive | MOR-DOR barr ag 19
CC1(C(=O)Nc2ccc3c(c2)OCCO3)CCC(=O)N1C1CCN(Cc2ccccc2)CC1 (configuration not stated)	none (no result: MC4R ag barr, PfGluPho inh, MC4R antag cAMP, Beta2AR agonist)
COc1ccc(C(=O)Nc2cccc([N+](=O)[O-])c2)cc1Br	MC4R ag barr 22 | MC4R barr ag 8.9 | MOR-DOR barr ag inactive
C=C(C)CNC(=S)NNC(=O)CCn1c2ccc(Cl)cc2c2cc(Cl)ccc21	MC4R ag barr 10.8 | MC4R barr ag inactive | MOR-DOR barr ag inactive
CCCNC(=O)C(Cc1ccc(Cl)cc1)NC(=O)c1ccc(-c2ccccc2)cc1 (configuration not stated)	MC4R ag barr 14 | MC4R barr ag inactive | MOR-DOR barr ag inactive
Cc1ccc(-c2nc(=O)[nH]c3ccccc23)cc1	none
CC(C)(C)C(=O)NC(=S)Nc1sc2c(c1C#N)CCCCC2	MC4R ag barr 17 (no result: Beta2AR agonist) | MC4R barr ag inactive | MOR-DOR barr ag inactive
COc1ccccc1NC(=O)Nc1nnc(Cc2ccccc2F)s1	none
Cc1cc(C)cc(-n2c(SCC(=O)NCc3ccc4c(c3)OCO4)nc3ccccc3c2=O)c1	none
CSc1ccc(CN2CCc3c([nH]c4ccccc34)C2)cc1	MC4R ag barr 11 | MC4R barr ag inactive | MOR-DOR barr ag inactive
COc1ccccc1CNC(=O)Nc1nc(C(N)Cc2ccc(Cl)cc2)cs1 (configuration not stated)	MC4R ag barr 25.5 (no result: PfGluPho inh, Beta2AR agonist) | MC4R barr ag 40.2 | MOR-DOR barr ag 23.4
O=C(/C=C/c1ccccc1)NNC(=O)c1cccc(Cl)c1	none
COc1ccc(N=CC2=C(O)c3ccccc3C2=O)c(OC)c1	MC4R ag barr 12 | MC4R barr ag inactive | MOR-DOR barr ag inactive
